ABCG2 inh – blocks JC-1 efflux by human ABCG2 transporter | Q9UNQ0 | IgMXP3 cells, flow cytometry | inhibition, % at 6.6 µM | 190,000 tested, 0.1% active | AID 1325;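 active = inhibition above 80%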;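 note: 0% = DMSO and 100% = nicardipine control wells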
Target sequence (Q9UNQ0 whole entry, looked up): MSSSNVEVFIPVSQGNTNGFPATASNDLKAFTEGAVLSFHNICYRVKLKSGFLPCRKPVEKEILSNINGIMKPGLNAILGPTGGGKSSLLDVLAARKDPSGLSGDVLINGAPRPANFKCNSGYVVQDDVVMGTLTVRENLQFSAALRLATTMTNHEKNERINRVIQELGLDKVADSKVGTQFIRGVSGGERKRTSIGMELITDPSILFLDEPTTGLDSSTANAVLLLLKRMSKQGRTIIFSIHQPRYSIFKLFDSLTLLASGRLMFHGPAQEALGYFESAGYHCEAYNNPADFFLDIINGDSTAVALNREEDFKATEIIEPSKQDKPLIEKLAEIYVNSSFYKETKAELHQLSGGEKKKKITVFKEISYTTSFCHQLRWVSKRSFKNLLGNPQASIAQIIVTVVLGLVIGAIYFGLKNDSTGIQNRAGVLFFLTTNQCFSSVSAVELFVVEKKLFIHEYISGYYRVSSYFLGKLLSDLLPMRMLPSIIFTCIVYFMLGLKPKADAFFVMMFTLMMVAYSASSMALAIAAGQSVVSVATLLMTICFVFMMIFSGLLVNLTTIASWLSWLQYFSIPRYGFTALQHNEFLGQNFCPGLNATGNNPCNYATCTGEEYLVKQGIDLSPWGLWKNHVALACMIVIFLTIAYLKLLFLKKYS
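Times: 10 min at 25 °C | Test system: Two drug-resistant human cell lines, ABCG2 and ABCB1 | Quantity: 3 million cells/mL final, two lines in 1:1 ratio | Signal: Flow cytometry, 530 nm JC-1 signal | Dosing: Compound at 6.6 µM | Controls: Nicardipine and DMSO wells | Reagent: JC-1 as fluorescent efflux pump substrate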
ABCB1 inh – inhibitors of human ABCB1 transporter, ABCG2 counter-screen. inhibition, % at 6.6 µM. CCRF-Adr cells, JC-1 efflux, flow cytometry. 190,000 tested, 0.067% active. P08183. AID 1326; in the data active = inhibition above about 40%;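 note: 0% = vehicle and 100% = reference inhibitor; higher value means more JC-1 retained so stronger ABCB1 efflux block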
ABCB6 inh MLPCN – inhibitors of human ABC transporter ABCB6 | Q9NP58 | K562-ABCB6 porphyrin accumulation, flow cytometry, 1 h; active compounds read low | fluorescence ratio to DMSO, % at 10 µM | 360,000 tested, 0.19% active | AID 602162;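 active = fluorescence ratio to DMSO below 75%, the collection mean minus 3 SD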;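 note: signal is porphyrin accumulated inside mitochondria; 100% equals median channel fluorescence of DMSO control wells; lower ratio means ABCB6 inhibition with less porphyrin fluorescence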
FLuc stim CS – affects firefly luciferase, flagging false hits in luciferase stimulation screens | ATPlite luciferase biochemical, luminescence, 10 min; 0 = ATP-free wells, 1 = DMSO control | AID 1027 | activation factor at 10 µM | 200,000 tested, under 10 active;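 active = luciferase activation factor, scaled between plate controls, of at least 2 with compound at 10 µM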
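Assay system: Luciferase/luciferin detection reagent, cell-free biochemical luciferase assay / Also added: ATP substrate / Schedule: 10 min at ambient temperature / Measured by: luminescence measurement of luciferase light output / Benchmarks: low control with PBS replacing ATP, high control enzyme plus ATP without compound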
FLuc inh counter – Photinus pyralis luciferase inhibition counter-screen. inhibition, % at 10 µM. AID 1006. ATPLite firefly luciferase biochemical luminescence, 10 min. 200,000 tested, 1.5% active. P08659;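 active = inhibition above about 50% when tested at 10 µM, limit read from the data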
Diaphorase act – counter-screen for diaphorase-based assays: diaphorase activators and chemical reducers. 190,000 tested, 0.005% active. AID 1229. activation factor at 20 µM. Diaphorase/resazurin coupled assay, resorufin fluorescence, 16 min; active compounds read high; 1 = vehicle wells, 0 = NADH-free wells;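 active = diaphorase activity raised at least twofold by the compound at 20 µM; inactive = activation factor below 2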
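Test system: Clostridium kluyveri diaphorase, purified enzyme. Buffer or medium: 50 mM HEPES pH 7.4 buffer plus MgCl2 and Tween 20. Also added: 0.114 mM NADH and 0.1 mM resazurin, final amounts. Dosing: compound 20 µM once, DMSO 1%. Schedule: 16 min enzyme reaction, ambient temperature. Detection: fluorescence of resorufin, 544 nm excitation, 590 nm emission.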
ABCB1 confirm – inhibits human ABCB1 efflux, confirmed at single point | 270 tested, 7% active | shares compounds with ABCG2 inh | CCRF-Adr cells, JC-1 efflux, flow cytometry | inhibition, % at 6.6 µM;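 active = inhibition of pump activity above 50%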;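 note: 0% = DMSO and 100% = nicardipine full pump inhibition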
ABCG2 confirm – inhibits human ABCG2 efflux, confirmed at single point | inhibition, % at 6.6 µM | 270 tested, 6% active | AID 1453 | shares compounds with ABCG2 inh | IgMXP3 cells, JC-1 efflux, flow cytometry;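 active = inhibition above 50%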;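 note: 0% = DMSO wells and 100% = nicardipine pump inhibitor wells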
IgMXP3 fluor – counter-screen for ABCG2 inhibitors: compound fluorescence in IgMXP3 cells; compound autofluorescence 488/530 nm, flow; active compounds read high; shares compounds with ABCG2 inh; AID 1480; fluorescence at 6.6 µM; 270 tested, 30% active;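 active = fluorescence in ABCG2-expressing cells above the plate's control-well mean plus 3 SD, cut at about 15 in these data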;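 note: median cell fluorescence with compound minus that of DMSO-treated control cells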
CCRF autofluor – counter-screen for ABCB1 inhibitors: compound fluorescence in CCRF-Adr cells; shares compounds with ABCG2 inh; compound autofluorescence 488/530 nm, flow cytometry; active compounds read high; fluorescence at 6.6 µM; 270 tested, 30% active;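 active = fluorescence beyond the plate control mean plus 3 SD, with a fluorescence-to-maximum score over 2, cut at about 25 in these data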
Starred values were filed as active, the others as inactive. This excerpt belongs to a sample that is enriched for hits.

`Cn1c(CCCOc2ccc(Cl)cc2Cl)nnc1SCC(=O)Nc1cccc(F)c1` gave ABCG2 inh 111*, ABCB1 inh 3, ABCB6 inh MLPCN 91, FLuc stim CS 0.9, FLuc inh counter 10, Diaphorase act 0.9, ABCB1 confirm 4, ABCG2 confirm 16, IgMXP3 fluor -1.7 and CCRF autofluor -1.2.
For COc1cc(CN2C[C@@H](CO)O[C@@H](n3cnc4c(N(C)C(C)C)ncnc43)C2)cc(OC)c1OC the results were ABCB6 inh MLPCN 94.
`COCCNCC1C(Oc2ccc(Cl)cc2)C(=O)N1c1ccccc1C` (centres undefined) gave ABCG2 inh 2, ABCB1 inh 1, ABCB6 inh MLPCN 103, FLuc stim CS 1, FLuc inh counter -2 and Diaphorase act 0.9.
Cc1ccc2nc3n(c(=O)c2c1)-c1ncccc1C(=O)NC3Cc1ccccc1 (centres undefined) was read as ABCB6 inh MLPCN 103.
Screening CC(=O)Nc1ccc(NC(=O)C2Cc3c(-c4cccc(NC(C)=O)c4)ccnc3O2)cc1 (centres undefined) returned ABCB6 inh MLPCN 97.
CC1=NN(c2ccc([N+](=O)[O-])cc2)C(=O)/C1=C\N(C)C was read as ABCG2 inh 80, ABCB1 inh 6, ABCB6 inh MLPCN 93, FLuc stim CS 0.5, FLuc inh counter 52*, Diaphorase act 0.9, ABCB1 confirm 10, ABCG2 confirm 38, IgMXP3 fluor -0.09 and CCRF autofluor -0.59.
Screening O=C(Nc1ccc(F)cc1)c1cc2ccccc2o1 returned ABCB6 inh MLPCN 95.
For Cc1ccc2nc(NC(=O)c3ccc4ncsc4c3)sc2c1 the results were ABCG2 inh 1, ABCB1 inh 0, ABCB6 inh MLPCN 99, FLuc stim CS 0.6, FLuc inh counter 41 and Diaphorase act 1.
For O=S(=O)(c1ccc(Br)cc1)N1CCN(c2cc(-c3ccccc3)nc3ncnn23)CC1 the results were ABCG2 inh 52, ABCB1 inh 60*, ABCB6 inh MLPCN 103, FLuc stim CS 1, FLuc inh counter -1, Diaphorase act 0.9, ABCB1 confirm 37, ABCG2 confirm 23, IgMXP3 fluor 3.5 and CCRF autofluor 7.2.
For COc1ccc(-n2nc(C(=O)NCC(=O)NCC3CCCO3)c3ccccc3c2=O)cc1 (centres undefined) the results were ABCG2 inh 9, ABCB1 inh 1, ABCB6 inh MLPCN 97, FLuc stim CS 1, FLuc inh counter 1 and Diaphorase act 0.8.
For COc1ccccc1-c1cnc(C(O)c2ccccc2)[nH]1 (centres undefined) the results were ABCB6 inh MLPCN 96.
Screening O=C(c1ccco1)N1CCN(c2nc(C(F)(F)F)nc3c2nnn3Cc2ccccc2)CC1 returned ABCG2 inh 64, ABCB1 inh 15, ABCB6 inh MLPCN 82, FLuc stim CS 1, FLuc inh counter -4, Diaphorase act 0.8, ABCB1 confirm 23, ABCG2 confirm 27, IgMXP3 fluor 73* and CCRF autofluor 37*.
Screening O=S(=O)(c1ccc(Cl)cc1)N1CCN=C1SCc1ccc(Cl)c(Cl)c1 returned ABCG2 inh 86*, ABCB1 inh -1, ABCB6 inh MLPCN 95, FLuc stim CS 1, FLuc inh counter -3, Diaphorase act 0.9, ABCB1 confirm -7, ABCG2 confirm 0, IgMXP3 fluor -1.3 and CCRF autofluor 16.
`Cc1cc(OCC(=O)NNC(=S)NCC2CCCO2)cc(C)c1Cl` (centres undefined) gave ABCB6 inh MLPCN 96.
For COc1ccc(CCNCC2C(Oc3ccc(Cl)cc3)C(=O)N2c2ccccc2C)cc1OC (centres undefined) the results were ABCG2 inh 19, ABCB1 inh 53*, ABCB6 inh MLPCN 92, FLuc stim CS 1, FLuc inh counter -2, Diaphorase act 1, ABCB1 confirm 31, ABCG2 confirm 37, IgMXP3 fluor 5.1 and CCRF autofluor 5.8.
For COC(=O)c1ccc(/C=C(\C#N)c2ccccn2)cc1 the results were ABCG2 inh 31, ABCB1 inh -2, ABCB6 inh MLPCN 99, FLuc stim CS 0.3, FLuc inh counter 73* and Diaphorase act 1.2.
`COc1cc([N+](=O)[O-])ccc1NC(=O)CN1C(=O)NC2(CCCCC2C)C1=O` (centres undefined) gave ABCB6 inh MLPCN 101.
Screening C/C(=N\NC(=O)COc1cc(C)cc(C)c1)c1ccc(N2CCOCC2)cc1 returned ABCG2 inh 92*, ABCB1 inh 0, ABCB6 inh MLPCN 100, FLuc stim CS 1, FLuc inh counter 1, Diaphorase act 0.9, ABCB1 confirm 1, ABCG2 confirm 42, IgMXP3 fluor -2.2 and CCRF autofluor -4.6.
COc1ccc(C2C3=C(CCCC3=O)Nc3ccc4ncccc4c32)cc1OC (centres undefined) was read as ABCG2 inh 0, ABCB1 inh 63*, ABCB6 inh MLPCN 110, FLuc stim CS 0.9, FLuc inh counter 7, Diaphorase act 0.8, ABCB1 confirm 5, ABCG2 confirm 16, IgMXP3 fluor 0.96 and CCRF autofluor 10.
Screening COc1ccc([C@H]2CC(=O)C=C(c3ccc(C)c(F)c3)C2)cc1 returned ABCB6 inh MLPCN 97.
`COc1ccccc1CNC(=O)COC(=O)C1CCN(c2ccc(C(F)(F)F)cn2)CC1` gave ABCB6 inh MLPCN 96.
For CCOC(=O)N1CCN(C(=O)C[C@@H]2C[C@@]3(C(=O)OCC)CCCC=C3N(Cc3ccc4c(c3)OCO4)C2=O)CC1 the results were ABCB6 inh MLPCN 93.
For CCCCOC(=O)Nc1ccc(C(=O)OCCC)cc1 the results were ABCG2 inh 73, ABCB1 inh 1, ABCB6 inh MLPCN 101, FLuc stim CS 1, FLuc inh counter -2, Diaphorase act 0.8, ABCB1 confirm 0, ABCG2 confirm 29, IgMXP3 fluor 5.2 and CCRF autofluor 19.
`CCCCCn1c(CN2CCN(Cc3ccccc3)CC2)nc2c1c(=O)n(C)c(=O)n2C` gave ABCG2 inh 28, ABCB1 inh 57*, ABCB6 inh MLPCN 95, FLuc stim CS 1, FLuc inh counter -2, Diaphorase act 1, ABCB1 confirm 23, ABCG2 confirm 14, IgMXP3 fluor 0.81 and CCRF autofluor -2.4.
For CCCN1C(=O)/C(=C\C=C2\N(CC)c3ccccc3C2(C)C)SC1=S the results were ABCG2 inh 104*, ABCB1 inh 68*, ABCB6 inh MLPCN inactive, FLuc stim CS 0.9, FLuc inh counter 8, Diaphorase act 0.9, ABCB1 confirm -27, ABCG2 confirm 5, IgMXP3 fluor 63* and CCRF autofluor 252*.
`Cc1cc(NCc2ccccc2)n2ncc(-c3ccccc3)c2n1` gave ABCB6 inh MLPCN 98.
Screening CCOC(=O)[C@]12CCCC=C1N(Cc1ccco1)C(=O)[C@H](CC(=O)NCCCCc1ccccc1)C2 returned ABCB6 inh MLPCN 94.
Screening CCOC(=O)c1sc(NN=C(C(=O)OC)C(=O)OC)c(C(=O)OCC)c1C returned ABCG2 inh 126*, ABCB1 inh 0, ABCB6 inh MLPCN 101, FLuc stim CS 1, FLuc inh counter 2, Diaphorase act 1, ABCB1 confirm 2, ABCG2 confirm 26, IgMXP3 fluor -1.3 and CCRF autofluor -1.2.
For O=C(Nc1ccccn1)c1csc2c1CCCC2 the results were ABCG2 inh 4, ABCB1 inh 0, ABCB6 inh MLPCN 100, FLuc stim CS 0.6, FLuc inh counter 44 and Diaphorase act 1.
CCN1/C(=C/c2ccc3cccc(C)c3[n+]2CC)Sc2ccccc21 was read as ABCG2 inh active, ABCB1 inh 34, ABCB6 inh MLPCN inactive, FLuc stim CS 1, FLuc inh counter -4, Diaphorase act 1.2, ABCB1 confirm 26, ABCG2 confirm 69*, IgMXP3 fluor 304* and CCRF autofluor 305*.

Source: PubChem BioAssay (several laboratories)
